This note sets out measurements from ChEMBL document CHEMBL3297742, “Tetrahydronaphthyridine and dihydronaphthyridinone ethers as positive allosteric modulators of the metabotropic glutamate receptor 5 (mGlu₅)” (J Med Chem, 2014).

Molecules are shown by their SMILES.

For orientation: fraction unbound means free concentration divided by total concentration. A higher fraction unbound goes with weak binding. Usually IC50 stands for the concentration that gives 50% inhibition. Low readings indicate greater potency in that assay, high ones weaker potency in that assay.

The target of data set [1] is T1, Metabotropic glutamate receptor 5 (Rattus norvegicus, UniProt P31424). In words: Positive allosteric modulator activity at rat mGlu5 receptor expressed in HEK293 cells assessed as potentiation of glutamate-induced calcium mobilization by fluorescence assay. It counts as functional, cell-based. Put shortly: (§1)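 HEK293 cells stably expressing rat mGlu5, 15000 cells/well, grown overnight, loaded with 1 µM Fluo-4AM for 50 min at 37 °C in HBSS/20 mM HEPES/2.5 mM probenecid pH 7.4. Compound added, then an EC20 of glutamate 140 s later and an EC80 90–120 s after that. Fluorescence over basal normalized to maximal glutamate response (100 µM glutamate); compound at up to 30 µM; ≥3 independent determinations.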
(In general: Calcium flux is commonly read through the fluorescence of an indicator in the cells.)

The target of data set [2] is Metabotropic glutamate receptor 5 (Rattus norvegicus) (UniProt P31424). In words: Positive allosteric modulator activity at rat mGlu5 receptor expressed in HEK293 cells assessed as potentiation of glutamate-induced calcium mobilization at 30 uM by fluorescence assay relative to glutamate. The class given is functional, cell-based. Put shortly:
as §1

For data set [3], the system named is Plasma. Briefly: Fraction unbound in human plasma. The class given is ADME, cell-free.
Data set [4] relates to Plasma. Briefly: (§2) Fraction unbound in rat plasma. It counts as ADME, cell-free.
Data set [5] deals with Metabotropic glutamate receptor 3 (Rattus norvegicus) (UniProt P31422). In words: Negative allosteric modulator activity at rat mGlu3 receptor expressed in HEK293 cells assessed as negative cooperativity fold shift of glutamate concentration response curve for GIRK channel-mediated thallium flux at 10 uM treated 140s prior to glutamate challenge by fluorescence analysis. It counts as cell-based. Put shortly:
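HEK293-GIRK cells expressing rat mGlu2, 3, 4, 6, 7 or 8, 15000 cells/well. Vehicle or 10 µM compound added, then 140 s later a glutamate CRC (L-AP4 for mGlu7) in thallium buffer (12 mM thallium sulfate, 10 mM HEPES). Thallium flux through GIRK read by fluorescence.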

Data set [6] in a line: as §2. The class given is ADME, cell-free.
Data set [7] deals with T1, Metabotropic glutamate receptor 5. In words: Partial antagonist activity at rat mGlu5 receptor expressed in HEK293 cells. The class given is cell-based.
The target in data set [8] is Metabotropic glutamate receptor 5 (Rattus norvegicus) (UniProt P31424). In words: Partial antagonist activity at rat mGlu5 receptor expressed in HEK293 cells relative to glutamate. The class given is cell-based.
Metabotropic glutamate receptor 5 (Rattus norvegicus), sequence (P31424 21-1203 limits assumed): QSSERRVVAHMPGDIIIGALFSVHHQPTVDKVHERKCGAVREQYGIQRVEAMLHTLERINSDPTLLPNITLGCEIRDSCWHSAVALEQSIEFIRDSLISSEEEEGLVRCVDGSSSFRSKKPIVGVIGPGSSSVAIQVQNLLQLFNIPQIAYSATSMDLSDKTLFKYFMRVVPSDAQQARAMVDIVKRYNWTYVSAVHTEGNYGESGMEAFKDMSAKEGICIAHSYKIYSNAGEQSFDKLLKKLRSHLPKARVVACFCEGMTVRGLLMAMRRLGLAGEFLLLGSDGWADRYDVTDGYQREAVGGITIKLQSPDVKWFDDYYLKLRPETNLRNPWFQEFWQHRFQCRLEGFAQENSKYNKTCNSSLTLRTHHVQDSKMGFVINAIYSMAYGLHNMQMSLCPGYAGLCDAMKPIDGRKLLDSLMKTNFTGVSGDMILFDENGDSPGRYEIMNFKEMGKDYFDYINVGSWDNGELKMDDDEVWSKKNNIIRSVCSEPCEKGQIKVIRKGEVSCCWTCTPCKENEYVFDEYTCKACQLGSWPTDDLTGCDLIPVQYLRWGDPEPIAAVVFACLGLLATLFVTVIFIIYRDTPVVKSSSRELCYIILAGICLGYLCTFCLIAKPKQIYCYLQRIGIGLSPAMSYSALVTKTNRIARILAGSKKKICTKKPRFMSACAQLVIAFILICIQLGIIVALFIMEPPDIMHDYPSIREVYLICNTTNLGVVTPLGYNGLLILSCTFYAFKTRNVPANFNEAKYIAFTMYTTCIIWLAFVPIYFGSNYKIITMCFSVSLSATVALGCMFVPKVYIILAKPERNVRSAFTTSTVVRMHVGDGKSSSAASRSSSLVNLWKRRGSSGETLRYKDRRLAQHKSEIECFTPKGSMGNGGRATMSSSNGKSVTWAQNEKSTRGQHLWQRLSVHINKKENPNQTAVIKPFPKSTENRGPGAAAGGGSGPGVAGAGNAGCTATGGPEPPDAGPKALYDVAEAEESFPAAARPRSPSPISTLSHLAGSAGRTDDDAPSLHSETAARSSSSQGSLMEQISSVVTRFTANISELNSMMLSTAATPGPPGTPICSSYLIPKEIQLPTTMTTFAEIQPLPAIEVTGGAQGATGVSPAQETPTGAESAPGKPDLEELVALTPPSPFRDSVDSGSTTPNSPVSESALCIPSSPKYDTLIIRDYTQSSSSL

T1 sequence (P31424 whole entry): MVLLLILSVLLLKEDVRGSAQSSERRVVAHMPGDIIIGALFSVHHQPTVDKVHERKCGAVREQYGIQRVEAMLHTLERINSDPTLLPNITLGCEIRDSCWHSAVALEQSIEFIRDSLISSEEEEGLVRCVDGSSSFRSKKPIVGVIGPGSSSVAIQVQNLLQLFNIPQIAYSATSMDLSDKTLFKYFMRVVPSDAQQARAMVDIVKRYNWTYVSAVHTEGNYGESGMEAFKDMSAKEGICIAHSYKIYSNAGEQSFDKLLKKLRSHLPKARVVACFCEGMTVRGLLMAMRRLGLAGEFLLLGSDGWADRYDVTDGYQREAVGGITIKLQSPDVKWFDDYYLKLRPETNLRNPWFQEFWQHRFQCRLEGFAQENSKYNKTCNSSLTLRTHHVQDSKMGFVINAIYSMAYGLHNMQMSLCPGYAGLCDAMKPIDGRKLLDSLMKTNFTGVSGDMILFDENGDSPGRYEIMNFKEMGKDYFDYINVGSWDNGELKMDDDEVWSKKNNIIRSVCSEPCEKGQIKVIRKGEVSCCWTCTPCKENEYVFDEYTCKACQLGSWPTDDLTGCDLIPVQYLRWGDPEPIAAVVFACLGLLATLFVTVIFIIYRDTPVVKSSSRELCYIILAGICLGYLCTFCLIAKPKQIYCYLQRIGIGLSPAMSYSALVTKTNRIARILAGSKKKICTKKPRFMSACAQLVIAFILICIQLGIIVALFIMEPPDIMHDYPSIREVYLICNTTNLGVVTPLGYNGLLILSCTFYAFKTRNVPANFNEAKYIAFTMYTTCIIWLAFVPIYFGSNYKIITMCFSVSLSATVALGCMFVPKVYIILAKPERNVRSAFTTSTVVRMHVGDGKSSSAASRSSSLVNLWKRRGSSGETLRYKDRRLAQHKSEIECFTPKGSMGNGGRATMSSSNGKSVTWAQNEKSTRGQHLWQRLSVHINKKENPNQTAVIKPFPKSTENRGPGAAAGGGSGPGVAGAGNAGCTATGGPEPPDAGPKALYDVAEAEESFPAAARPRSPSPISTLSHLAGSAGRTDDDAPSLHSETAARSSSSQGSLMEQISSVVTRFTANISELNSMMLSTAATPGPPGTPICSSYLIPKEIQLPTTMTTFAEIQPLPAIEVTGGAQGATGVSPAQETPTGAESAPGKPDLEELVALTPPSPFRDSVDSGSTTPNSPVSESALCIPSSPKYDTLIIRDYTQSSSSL
Metabotropic glutamate receptor 3 (Rattus norvegicus), sequence (P31422 23-879 limits assumed): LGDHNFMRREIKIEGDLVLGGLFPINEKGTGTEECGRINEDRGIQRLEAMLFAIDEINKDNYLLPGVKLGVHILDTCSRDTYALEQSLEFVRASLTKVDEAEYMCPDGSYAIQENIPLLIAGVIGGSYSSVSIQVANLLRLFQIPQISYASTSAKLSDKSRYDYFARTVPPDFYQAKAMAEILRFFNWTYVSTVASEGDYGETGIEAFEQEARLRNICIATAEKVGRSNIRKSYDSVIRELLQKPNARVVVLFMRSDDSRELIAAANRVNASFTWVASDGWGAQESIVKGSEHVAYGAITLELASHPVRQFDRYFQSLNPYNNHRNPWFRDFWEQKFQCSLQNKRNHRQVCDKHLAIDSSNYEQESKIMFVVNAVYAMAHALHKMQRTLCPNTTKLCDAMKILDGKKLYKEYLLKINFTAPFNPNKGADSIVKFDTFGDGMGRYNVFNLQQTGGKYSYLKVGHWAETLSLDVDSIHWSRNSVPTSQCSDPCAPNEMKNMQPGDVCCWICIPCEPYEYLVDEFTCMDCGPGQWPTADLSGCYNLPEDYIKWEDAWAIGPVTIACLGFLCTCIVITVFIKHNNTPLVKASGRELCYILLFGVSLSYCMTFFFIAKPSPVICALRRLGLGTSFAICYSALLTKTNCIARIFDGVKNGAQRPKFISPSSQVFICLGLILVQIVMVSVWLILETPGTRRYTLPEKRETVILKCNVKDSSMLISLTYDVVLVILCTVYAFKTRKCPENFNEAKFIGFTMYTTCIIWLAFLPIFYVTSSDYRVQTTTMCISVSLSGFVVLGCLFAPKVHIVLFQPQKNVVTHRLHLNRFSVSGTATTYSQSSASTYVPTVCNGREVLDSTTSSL

Turning to `O=C1NCCc2nc(OCc3cccc(Cl)c3)ccc21`, in data set [1] (read-out: EC50), the EC50 worked out at 62 nM. Further, the %max in data set [2] came out at 43%. As to `O=C1c2ccc(OCc3cccc(F)c3)nc2CCN1CC1CC1`, the Activity in data set [2] is < 10%.

With `O=C1c2ccc(OCc3cccc(F)c3)nc2CCN1c1ccc(F)cc1`, the EC50 in data set [1] (read-out: EC50) is 118 nM. Besides, the %max in data set [2] was 38%. For the compound `O=C1NCCc2nc(OCc3ccccc3Cl)ccc21`, the Activity in data set [2] is < 10%. The same measure, in the same setting: as for `O=C(C1CC1)N1CCc2ncc(OCc3cccc(F)c3)cc2C1`, the figure is < 10%; as for `O=C1NCCc2nc(OCc3ccccn3)ccc21`, < 10%. `O=C1NCCc2nc(OCc3ccccc3F)ccc21`: the EC50 in data set [1] (read-out: EC50) amounted to 1170 nM. In data set [2], the %max came to 68%.

`CCCCOc1ccc2c(n1)CCN(c1ccc(F)cc1F)C2=O`: the Activity in data set [2] was < 10%. Regarding `O=C(c1ccc(F)cc1)N1CCc2ncc(COc3ccc(F)cc3)cc2C1`, in data set [1] (read-out: EC50), the EC50 stood at 1770 nM. Besides, the %max in data set [2] worked out at 53%. Turning to `O=C(c1ccccc1)N1CCc2ncc(OCc3ccccc3)cc2C1`, the Activity in data set [2] is < 10%. On to `O=C(c1cccc(F)c1)N1CCc2ncc(OCc3cccc(F)c3)cc2C1`, for which the EC50 in data set [1] (read-out: EC50) is 1630 nM. The %max in data set [2] came to 30%. The corresponding values for `O=C1c2cnc(COc3ccccc3)cc2CCN1c1ccc(F)cc1` are 403 nM and 30%. The corresponding values for `CC1(CN2CCc3nc(OCc4cccc(F)c4)ccc3C2=O)COC1` are 2470 nM and 39%.

As for `CC(C)CN1CCc2nc(COc3cccc(F)c3)ccc2C1=O`, the EC50 in data set [1] (read-out: EC50) was 1150 nM. Also, the %max in data set [2] turned out to be 38%. As to `CCCCOc1ccc2c(n1)CCNC2=O`, the Activity in data set [2] is < 10%.

As to `O=C1NCCc2nc(COc3ccccc3)ccc21`, the EC50 in data set [1] (read-out: EC50) was > 10000 nM. The %max in data set [2] turned out to be 43%. Take `O=C(c1ccc(F)cc1)N1CCc2ncc(COc3cccc(F)c3)cc2C1`: the EC50 in data set [1] (read-out: EC50) worked out at 1090 nM. The %max in data set [2] was 69%. Turning to `O=C1c2ccc(OCc3cccc(F)c3)nc2CCN1c1ccc(F)cn1`, in data set [1] (read-out: EC50), the EC50 came to 212 nM. For the same compound, the values for the Fu with Plasma [3] and in the data set with Plasma [4] were 0.01 and 0.025, respectively. Also, the %max in data set [2] is 50%. As to `O=C1NCCc2nc(OCc3cccnc3)ccc21`, the Activity in data set [2] is < 10%. Same read-out and setting: the result for `CC(C)CN1CCc2nc(OCc3cccc(F)c3)ccc2C1=O` reads < 10%.

With `O=C1c2ccc(COc3cccc(F)c3)nc2CCN1c1ccc(F)cn1`, the EC50 in data set [1] (read-out: EC50) was 595 nM. For the same compound, in data set [2], the %max is 59%.

For the compound `O=C1NCCc2nc(COc3cccc(F)c3)ccc21`, the EC50 in data set [1] (read-out: EC50) is > 10000 nM. Besides, the %max in data set [2] turned out to be 34%. The like results for `O=C1c2ccc(COc3cccc(F)c3)nc2CCN1CC1CC1` were, in that order, > 10000 nM and 33%. As to `O=C1NCCc2nc(OCc3ccc(Cl)cc3)ccc21`, in data set [2], the Activity was < 10%. As for `O=C1c2ccc(COc3cccc(F)c3)nc2CCN1c1ccc(F)cc1`, the fold change (FC) in data set [5] amounted to 0.2. Also, the EC50 in data set [1] (read-out: EC50) amounted to 97 nM. The Fu in the data set on Plasma [3] came out at 0.014; in the data set with Plasma [4], 0.029. In data set [2], the %max worked out at 72%. For the compound `O=C1c2ccc(COc3ccccc3)nc2CCN1c1ccc(F)cc1`, the EC50 in data set [1] (read-out: EC50) was 198 nM. Besides, the Fu in the data set with Plasma [3] is on record as 0.021. The same compound gave a free fraction (fraction unbound) in data set [6] of 0.036. Also, the %max in data set [2] came out at 68%. As for `CN1CCc2nc(OCc3cccc(F)c3)ccc2C1=O`, the Activity in data set [2] is < 10%. In the case of `O=C1c2ccc(OCc3ccccc3)nc2CCN1Cc1ccccc1`, in data set [1] (read-out: EC50), the EC50 was 2760 nM. In addition, the %max in data set [2] amounted to 23%.

As for `O=C1NCCc2cc(COc3ccccc3)cnc21`, the Activity in data set [2] is < 10%. `O=C1c2ccc(OCc3cccc(F)c3)nc2CCN1CC1CCC1`: the EC50 in data set [1] (read-out: EC50) was 444 nM. Moreover, the %max in data set [2] was determined as 36%. The corresponding values for `O=C1c2ccc(COc3cccc(F)c3)nc2CCN1Cc1ccccc1` are > 10000 nM and 38%.

In the case of `CN1CCc2cc(COc3ccccc3)ncc2C1=O`, in data set [2], the Activity is < 10%.

As for `O=C1c2ccc(OCc3cccc(F)c3)nc2CCN1Cc1ccccc1`, the EC50 in data set [1] (read-out: EC50) stood at 3170 nM. For the same compound, the %max in data set [2] was 36%. For the compound `O=C(c1ccc(F)cc1)N1CCc2ncc(OCc3ccccc3)cc2C1`, the IC50 in data set [7] was determined as 7810 nM. Further, in data set [8], the Emin turned out to be 53%. For the compound `C[C@@H](N1CCc2cc(COc3ccccc3)cnc2C1=O)C(C)(C)C`, the Activity in data set [2] was < 10%. Take `O=C1NCCc2cc(COc3ccccc3)ncc21`: the Activity in data set [2] is < 10%. Consider `O=C(c1ccc(F)cc1)N1CCc2ncc(COc3ccccc3)cc2C1`, for which the EC50 in data set [1] (read-out: EC50) came out at 640 nM. Moreover, the %max in data set [2] amounted to 69%. As for `O=C1c2ncc(COc3ccccc3)cc2CCN1c1ccc(F)cc1`, the fold change (FC) in data set [5] was 0.3. Also, the EC50 in data set [1] (read-out: EC50) was 538 nM. The Fu is listed as 0.096 in the data set on Plasma [3] and 0.11 in the data set with Plasma [4]. For the same compound, the %max in data set [2] came out at 81%. `CN1CCc2nc(COc3cccc(F)c3)ccc2C1=O`: the Activity in data set [2] was < 10%.

Take `O=C1c2ccc(OCc3ccccc3)nc2CCN1Cc1ccccn1`: the Activity in data set [2] is < 10%.

Consider `CN1CCc2cc(COc3ccccc3)cnc2C1=O`, for which the Activity in data set [2] is < 10%. Still for that read-out and setting: as for `CC(N1CCc2cc(COc3ccccc3)ncc2C1=O)C(C)(C)C` (stereo not drawn), the figure is < 10%. Turning to `O=C1NCCc2nc(OCc3ccccc3)ccc21`, the EC50 in data set [1] (read-out: EC50) was 1030 nM; in data set [1] (read-out: pEC50 (converted)) it was 1050 nM. Besides, the %max in data set [2] was 54%.
